Experimental data published in ChEMBL document CHEMBL1770100, “Design and synthesis of N-phenylacetyl (sulfonyl) 4,5-dihydropyrazole derivatives as potential antitumor agents” (Bioorg Med Chem Lett, 2011).

Columns and labels:
PC-3 = assay: Cytotoxicity against human PC3 after 48 hrs by MTT assay; assay type: functional, cell-based; settings: PC-3, 48 h
Method in brief: (§1)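 Log-phase cells in RPMI 1640 with 10% FBS, diluted to 3 × 10⁴ cells/mL and seeded in 96-well plates. After 24 h at 37 °C, 5% CO₂, samples at pre-set concentrations were added to six wells, with 5-fluorouracil as positive reference. Exposure was 48 h. MTT at 2.5 mg/mL in PBS was added for 4 h, formazan dissolved in DMSO, A570 read. IC50 = concentration giving 50% survival. Three experiments in triplicate, mean ± SD.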

HepG2 = assay: Cytotoxicity against human HepG2 after 48 hrs by MTT assay; assay type: functional, cell-based; settings: HepG2, 48 h; method in brief: as §1
SGC-7901 = assay: Cytotoxicity against human SGC7901 after 48 hrs by MTT assay; assay type: functional, cell-based; settings: SGC-7901, 48 h; method in brief: as §1
[1] = biological target: DNA polymerase I, thermostable (Thermus aquaticus, UniProt P19821); assay: Inhibition of Thermus aquaticus taq polymerase
[2] = Selectivity index, ratio of IC50 for Thermus aquaticus taq polymerase to IC50 for telomerase
[3] = biological target: Telomerase reverse transcriptase (Homo sapiens, UniProt O14746); assay: Inhibition of telomerase activity expressed in human SGC7901 cells by SYBER green dye based TRAP; assay type: cell-based, SGC-7901
Method in brief: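 Modified TRAP assay using total cell lysate of SGC-7901 as the telomerase source. Lysate protein was measured by Bio-Rad assay against BSA standards. Extension products were resolved on 10% polyacrylamide gels and stained with SYBR Green. Reported as IC50.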

Sequence of Telomerase reverse transcriptase (O14746 whole entry): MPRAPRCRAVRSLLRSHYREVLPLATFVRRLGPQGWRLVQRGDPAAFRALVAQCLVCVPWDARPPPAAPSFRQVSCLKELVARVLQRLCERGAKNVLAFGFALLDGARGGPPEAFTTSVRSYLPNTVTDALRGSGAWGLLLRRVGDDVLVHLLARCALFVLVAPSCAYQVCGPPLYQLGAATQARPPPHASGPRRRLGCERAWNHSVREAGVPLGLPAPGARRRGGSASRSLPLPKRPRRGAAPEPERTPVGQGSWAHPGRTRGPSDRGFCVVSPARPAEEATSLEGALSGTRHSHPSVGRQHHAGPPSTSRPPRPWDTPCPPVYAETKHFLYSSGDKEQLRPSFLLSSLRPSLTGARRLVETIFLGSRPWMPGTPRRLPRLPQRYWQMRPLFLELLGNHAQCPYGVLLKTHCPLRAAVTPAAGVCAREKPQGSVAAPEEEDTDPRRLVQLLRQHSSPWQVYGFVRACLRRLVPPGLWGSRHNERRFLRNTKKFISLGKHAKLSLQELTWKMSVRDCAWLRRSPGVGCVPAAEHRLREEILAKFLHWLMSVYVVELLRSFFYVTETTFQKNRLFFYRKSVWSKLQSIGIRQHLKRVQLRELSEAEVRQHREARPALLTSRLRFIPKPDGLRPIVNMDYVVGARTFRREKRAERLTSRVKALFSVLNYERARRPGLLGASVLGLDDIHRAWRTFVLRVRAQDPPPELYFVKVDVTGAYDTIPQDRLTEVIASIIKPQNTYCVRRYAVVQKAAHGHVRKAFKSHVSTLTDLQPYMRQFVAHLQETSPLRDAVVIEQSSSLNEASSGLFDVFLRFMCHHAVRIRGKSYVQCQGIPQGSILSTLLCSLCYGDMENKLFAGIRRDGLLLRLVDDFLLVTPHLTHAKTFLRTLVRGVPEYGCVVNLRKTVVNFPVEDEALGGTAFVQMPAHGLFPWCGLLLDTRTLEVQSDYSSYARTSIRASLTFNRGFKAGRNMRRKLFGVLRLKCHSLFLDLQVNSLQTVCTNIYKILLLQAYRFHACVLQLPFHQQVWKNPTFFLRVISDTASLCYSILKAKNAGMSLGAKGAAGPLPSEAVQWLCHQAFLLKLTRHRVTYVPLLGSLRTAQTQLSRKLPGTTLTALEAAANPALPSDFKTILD
Sequence of DNA polymerase I, thermostable (P19821 whole entry): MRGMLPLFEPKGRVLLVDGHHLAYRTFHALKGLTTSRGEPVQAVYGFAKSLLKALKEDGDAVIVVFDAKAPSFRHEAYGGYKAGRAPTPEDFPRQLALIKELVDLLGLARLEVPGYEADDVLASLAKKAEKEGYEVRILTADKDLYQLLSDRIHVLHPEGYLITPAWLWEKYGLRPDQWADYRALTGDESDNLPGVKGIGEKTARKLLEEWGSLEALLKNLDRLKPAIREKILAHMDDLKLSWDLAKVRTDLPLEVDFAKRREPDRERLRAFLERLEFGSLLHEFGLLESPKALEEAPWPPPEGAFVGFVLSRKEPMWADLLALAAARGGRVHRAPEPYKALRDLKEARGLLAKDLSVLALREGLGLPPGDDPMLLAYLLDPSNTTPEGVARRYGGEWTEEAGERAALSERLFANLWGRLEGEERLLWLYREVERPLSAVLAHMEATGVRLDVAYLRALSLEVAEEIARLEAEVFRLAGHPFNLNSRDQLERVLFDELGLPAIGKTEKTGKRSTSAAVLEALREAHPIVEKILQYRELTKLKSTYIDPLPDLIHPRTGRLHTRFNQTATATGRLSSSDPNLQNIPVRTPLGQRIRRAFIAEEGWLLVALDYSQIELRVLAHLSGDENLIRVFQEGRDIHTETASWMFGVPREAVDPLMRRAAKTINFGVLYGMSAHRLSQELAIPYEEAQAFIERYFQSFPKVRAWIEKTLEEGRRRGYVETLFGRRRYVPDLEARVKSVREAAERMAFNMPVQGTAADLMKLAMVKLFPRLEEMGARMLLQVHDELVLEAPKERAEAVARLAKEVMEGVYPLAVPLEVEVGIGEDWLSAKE

| Structure (SMILES) | IC50 (PC-3) [µM] | IC50 (HepG2) [µM] | IC50 (SGC-7901) [µM] | IC50 [1] [µM] | Ratio IC50 [2] | IC50 [3] [µM] |
| --- | --- | --- | --- | --- | --- | --- |
| O=c1[nH]cc(F)c(=O)[nH]1 [FLUOROURACIL] | 15.7 | 18.9 | 31.5 |  |  |  |
| CC1=NN(C(=O)c2ccccc2C)C(c2ccccc2O)C1 (stereo not drawn) | 106 | 95.2 | 104 | 50.5 | 2.1 | 24.5 |
| CC1=NN(C(=O)CCl)C(c2ccccc2O)C1 (stereo not drawn) | 20.1 | 47.9 | 26.8 | 20.4 | 2.1 | 9.5 |
| CC1=NN(C(=O)c2ccccc2)C(c2cccc(C)c2O)C1 (stereo not drawn) | 154 | 177 | 150 |  |  |  |
| CC1=NN(C(=O)c2ccccc2Cl)C(c2ccccc2O)C1 (stereo not drawn) | 84.2 | 95.5 | 103 | 36 |  |  |
| CC1=NN(S(=O)(=O)c2ccc(C)cc2)C(c2ccccc2O)C1 (stereo not drawn) | 85.5 | 66.8 | 73.6 | 30 | 1.9 | 16.8 |
| CC[n+]1c(-c2ccccc2)c2cc(N)ccc2c2ccc(N)cc21 [HOMIDIUM BROMIDE] |  |  |  |  |  | 2.6 |
| CC1=NN(C(=O)Cc2ccc([N+](=O)[O-])cc2)C(c2ccccc2O)C1 (stereo not drawn) | 132 | 107 | 97.3 |  |  |  |
| CC1=NN(C(=O)c2ccccc2)C(c2ccccc2O)C1 (stereo not drawn) | 30.9 | 29.4 | 21.2 | 8 | 2 | 4 |
| CC1=NN(C(=O)c2ccc(C)cc2)C(c2ccccc2O)C1 (stereo not drawn) | 116 | 78.9 | 51.5 |  |  | 31.5 |
| CC1=NN(S(=O)(=O)c2ccccc2)C(c2ccccc2O)C1 (stereo not drawn) | 50.6 | 57.2 | 66.4 | 31 | 1.8 | 17.3 |
